# Active and inactive are the calls of the source. The calls are words filed in the database; no cut-off is given here.
# Experiments:
# [1] = test system: MDA231-LM2-4175; test: Effect on total STAT3 level in human MDA231-LM2-4175 cells at 0.3 to 3 uM measured after 3 hrs by Western blot analysis; assay type: functional, cell-based; conditions: dose 0.3-3 µM
# Procedure, shortened: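 Breast cancer cells were treated with vehicle (0.1% DMSO) or compound, then lysed in RIPA with PMSF and phosphatase inhibitors. 20–50 μg protein was run on 8 or 12% SDS-PAGE, blotted to PVDF, blocked in 5% BSA, probed with primary antibodies overnight at 4 °C, then HRP secondaries, with ECL detection.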
# [2] = target: T1, Signal transducer and activator of transcription 1-alpha/beta (Homo sapiens) (UniProt P42224); test: Inhibition of STAT1 phosphorylation at Y701 residue in human MDA-MB-231 cells at 0.3 to 3 uM after 3 hrs by Western blotting analysis; assay type: cell-based; conditions: dose 0.3-3 µM
# T1 sequence (whole entry): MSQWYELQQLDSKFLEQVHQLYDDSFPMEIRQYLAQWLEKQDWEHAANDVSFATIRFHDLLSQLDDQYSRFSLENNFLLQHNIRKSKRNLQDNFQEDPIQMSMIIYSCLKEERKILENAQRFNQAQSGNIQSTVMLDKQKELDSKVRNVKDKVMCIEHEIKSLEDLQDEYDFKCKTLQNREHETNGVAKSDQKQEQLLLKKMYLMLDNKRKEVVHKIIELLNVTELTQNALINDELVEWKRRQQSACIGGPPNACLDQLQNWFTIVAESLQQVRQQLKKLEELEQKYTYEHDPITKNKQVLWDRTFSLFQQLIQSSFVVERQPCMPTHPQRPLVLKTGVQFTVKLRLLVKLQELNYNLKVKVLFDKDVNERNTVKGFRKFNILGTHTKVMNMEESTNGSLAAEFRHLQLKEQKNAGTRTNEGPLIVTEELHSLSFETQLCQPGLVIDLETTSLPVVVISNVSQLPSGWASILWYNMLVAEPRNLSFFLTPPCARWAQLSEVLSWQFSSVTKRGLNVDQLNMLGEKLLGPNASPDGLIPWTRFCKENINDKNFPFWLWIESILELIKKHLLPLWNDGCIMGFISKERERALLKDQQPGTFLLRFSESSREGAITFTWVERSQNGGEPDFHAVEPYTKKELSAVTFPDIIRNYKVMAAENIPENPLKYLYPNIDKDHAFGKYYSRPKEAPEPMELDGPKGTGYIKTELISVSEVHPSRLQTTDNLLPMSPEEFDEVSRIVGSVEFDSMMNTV
# [3] = target: T2, Signal transducer and activator of transcription 3 (Homo sapiens, UniProt P40763); test: Inhibition of HA-tagged STAT3 dimerization (unknown origin) expressed in HEK293T cells preincubated for 3 hrs followed by IL-3 stimulation by immunoprecipitation analysis; assay type: cell-based; conditions: dose 1-3 µM
# [4] = target: T2, Signal transducer and activator of transcription 3; test: Inhibition of STAT3 in human MDA231-LM2-4175 cells assessed as downregulation of Mcl-1 expression at 0.3 to 3 uM after 24 hrs by western blot analysis; assay type: cell-based; conditions: dose 0.3-3 µM
# Procedure, shortened: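 TNBC cells given vehicle (0.1% DMSO) or graded compound levels for 24 h, lysed in RIPA with PMSF and phosphatase inhibitors. BCA-quantified lysate (20–50 µg) run on SDS-PAGE, transferred to PVDF, blocked in 5% BSA. Probed overnight at 4 °C for Bcl-xL, Mcl-1 and c-Myc, with β-actin. HRP secondary, ECL detection. Three independent experiments.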
# [5] = test system: MDA-MB-468; test: Antiproliferative activity against human MDA-MB-468 cells assessed as reduction in cell viability after 72 hrs by CCK8 assay; assay type: functional, cell-based; conditions: MDA-MB-468, 72 h
# Procedure, shortened: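 Cells seeded at 1000–8000 per well were grown overnight, then exposed to 0.1–100 μM compound or 0.1% DMSO vehicle for 72 h. CCK-8 was added for 0.5–4 h at 37 °C and absorbance read at 480 nm. Viability = (OD compound − blank)/(OD vehicle − blank) × 100, with medium as blank. IC50 fitted from three independent experiments.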
# [6] = test system: MDA-MB-231; test: Induction of apoptosis in human MDA-MB-231 cells assessed as necrotic cells at 1 uM after 48 hrs by Annexin-V-FITC/propidium iodide staining based flow cytometric analysis (Rvb =0.543%); assay type: functional
# [7] = test system: MDA-MB-231; test: Induction of apoptosis in human MDA-MB-231 cells assessed as viable cells at 3 uM after 48 hrs by Annexin-V-FITC/propidium iodide staining based flow cytometric analysis (reference value: 93.4%); assay type: functional; conditions: read-out: Activity
# [8] = test system: MDA-MB-231; test: Induction of apoptosis in human MDA-MB-231 cells assessed as late apoptotic cells at 3 uM after 48 hrs by Annexin-V-FITC/propidium iodide staining based flow cytometric analysis (Rvb =3.05%); assay type: functional
# [9] = test system: MDA231-LM2-4175; test: Inhibition of cell migration in human MDA231-LM2-4175 cells incubated for 12 to 96 hrs by wound healing assay; assay type: functional, cell-based; conditions: dose 0.3-3 µM, time 12-96 hrs
# Procedure, shortened: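 Cells grown to 100% confluence, then scratched with a pipette tip. Treated with 0–3 μM until vehicle-treated cells had migrated into the scratch. Images taken by microscope after about 12–96 h. Triplicate experiments.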
# [10] = test system: MDA-MB-468; test: Inhibition of cell invasion in human MDA-MB-468 cells incubated for 12 hrs by crystal violet staining based transwell assay; assay type: functional; conditions: dose 1-3 µM
# Procedure, shortened: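 Cells seeded at 1.5×10^4–3×10^4 per well in the upper chamber of 8.0 µm pore Transwell inserts and treated with graded compound for 12 h. Non-invading cells removed with cotton. Invaded cells fixed in 4% paraformaldehyde, stained with crystal violet, photographed and counted. Triplicate.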
# [11] = Toxicity in mouse xenografted with human MDA-MB-231-4175 cells assessed as morphological change in lung at 5 to 15 mg/kg, […] once daily for 20 days by HE staining based assay; assay type: organism-based; conditions: in vivo, iv, 480 h, dose 5-15 mg/kg, time 20 day
# Procedure, shortened: (§1)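 Female NOD-SCID mice aged 4–5 weeks, given 2×10^6–3×10^6 MDA-MB-231-4175 cells subcutaneously in the flank. At about 100 mm³ tumour volume, randomised n=6/group: vehicle (PBS with 15% Cremophor EL), 5 or 15 mg/kg intraperitoneally daily. Killed at day 20; heart, liver, spleen, lung and kidney collected for morphological examination.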
# [12] = test system: Breast cancer cell line; test: Antitumor activity against patient-derived breast cancer cells xenografted in NOD/SCID mouse assessed as reduction in pY705-STAT3 expression at 5 to 15 mg/kg, iv administered once daily for 20 days by Western blotting analysis; assay type: functional, organism-based; conditions: Homo sapiens, dose 5-15 mg/kg, time 20.0 day
# [13] = Toxicity in NOD/SCID mouse xenografted with patient-derived breast cancer cells assessed as morphological change in heart at 5 to 15 mg/kg, […] once daily for 20 days by HE staining based assay; assay type: organism-based; conditions: in vivo, iv, dose 5-15 mg/kg, time 20 day
# Procedure, shortened: as §1, with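 “implanted” for “aged 4–5 weeks, given 2×10^6–3×10^6 MDA-MB-231-4175 cells”, “flank with about 2 mm³ TNBC PDX fragments.” for “flank.”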
# [14] = Toxicity in NOD/SCID mouse xenografted with patient-derived breast cancer cells assessed as morphological change in lung at 5 to 15 mg/kg, […] once daily for 20 days by HE staining based assay; assay type: organism-based; conditions: in vivo, iv, dose 5-15 mg/kg, time 20 day
# Procedure, shortened: as §1, with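 “implanted” for “aged 4–5 weeks, given 2×10^6–3×10^6 MDA-MB-231-4175 cells”, “flank with about 2 mm³ TNBC PDX fragments.” for “flank.”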
# T2 sequence (P40763 whole entry): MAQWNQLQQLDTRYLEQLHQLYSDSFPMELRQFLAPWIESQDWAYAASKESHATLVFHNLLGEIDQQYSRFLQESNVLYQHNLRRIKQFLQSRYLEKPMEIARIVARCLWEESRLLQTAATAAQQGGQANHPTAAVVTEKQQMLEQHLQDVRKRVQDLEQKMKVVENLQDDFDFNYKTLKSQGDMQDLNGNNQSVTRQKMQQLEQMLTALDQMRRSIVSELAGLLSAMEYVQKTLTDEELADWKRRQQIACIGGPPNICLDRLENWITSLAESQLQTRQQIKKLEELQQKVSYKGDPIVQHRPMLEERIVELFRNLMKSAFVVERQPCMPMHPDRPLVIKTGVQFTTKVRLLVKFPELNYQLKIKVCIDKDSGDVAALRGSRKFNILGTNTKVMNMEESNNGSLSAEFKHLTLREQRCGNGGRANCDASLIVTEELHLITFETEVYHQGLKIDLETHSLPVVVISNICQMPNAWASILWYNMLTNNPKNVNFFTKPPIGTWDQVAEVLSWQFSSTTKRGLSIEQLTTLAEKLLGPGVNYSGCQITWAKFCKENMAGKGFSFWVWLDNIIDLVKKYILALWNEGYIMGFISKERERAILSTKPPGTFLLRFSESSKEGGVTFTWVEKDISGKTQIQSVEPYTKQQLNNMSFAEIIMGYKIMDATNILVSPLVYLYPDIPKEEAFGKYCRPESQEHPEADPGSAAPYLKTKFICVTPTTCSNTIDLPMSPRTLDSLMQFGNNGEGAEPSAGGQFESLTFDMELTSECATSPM
smiles,measurement,setting,value
O=C(Cc1c(-c2ccccc2)nc2ccccn12)Nc1ccc2c(c1)S(=O)(=O)C=C2,Activity,[1],inactive
same,inhibition,[2],inactive
same,inhibition,[3],Dose-Dependent Effect
same,inhibition,[4],Active
same,IC50,[5],2500 nM
same,Activity,[6],1.57%
same,viability at 3 µM,[7],73.9%
same,Activity,[8],11.5%
same,inhibition,[9],Dose-Dependent Effect
same,inhibition,[10],Dose-Dependent Effect
same,Activity,[11],Non-Toxic
same,Activity,[12],Active
same,Activity,[13],Non-Toxic
same,Activity,[14],Non-Toxic
